Active and inactive are the calls of the source. The rule behind the calls is not given here.
Test system: Staphylococcus aureus
Experiment: Antimicrobial activity against methicillin-sensitive Staphylococcus aureus ATCC 6538 at 100 ug after 20 hrs by agar plate diffusion assay
Assay type: functional, organism-based
How it was run: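 Agar disk diffusion. Cells were grown on Mueller-Hinton agar at 37 °C for 24 h, resuspended in Mueller-Hinton broth to 108 CFU/mL and incubated again. They were then diluted to 105 CFU/mL and used to inoculate Mueller-Hinton agar plates. 6 mm disks loaded with 100 µg compound were placed on the plates and incubated 20 h at 37 °C. Inhibition zones >10 mm were scored positive.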

| SMILES | Activity |
| --- | --- |
| COc1cc(-c2c(O)c(C=O)cc3cc(OC)c(O)cc23)ccc1O | inactive |
| COc1cc(C[C@@H](CO)[C@H](CO)Cc2ccc(O)c(OC)c2)ccc1O | inactive |
| COc1cc2cc3c(c(-c4ccc(OC)c(OC)c4)c2cc1O)COC3=O | inactive |
| COc1ccc(-c2c(O)c(C=O)cc3ccc(O)c(OC)c23)cc1OC | inactive |
| COc1ccc(-c2c3c(cc4ccc(O)c(OC)c24)C(=O)OC3)cc1OC | inactive |

Source: ChEMBL document CHEMBL1150832, “Phenylnaphthalene compounds from the subterranean part of Vitex rotundifolia and their antibacterial activity against methicillin-resistant Staphylococcus aureus” (2001)
